Source: ChEMBL document CHEMBL3124762, “De-novo designed library of benzoylureas as inhibitors of BCL-XL: synthesis, structural and biochemical characterization” (J Med Chem, 2014)
pIC50, pKd: −log10 of the molar value.

Key:
[1] = Inhibition of binding of biotinylated mouse BIM BH3-26mer peptide to GST-tagged mouse BCL-Xl delta C25 mutant by AlphaScreen/[…] assay
Outline: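 Bead-based AlphaScreen competition: compounds titrated by serial dilution from 150 µM against GST-BCL-XL ΔC25 (0.6 nM final) and biotinylated BIM BH3 26-mer (5.0 nM final). Anti-GST acceptor and streptavidin donor beads at 15 µg/mL each. Protein/acceptor and peptide/donor pairs pre-incubated 30 min. Compound plus protein complex 30 min, then peptide complex 4 h at room temperature. 1% DMSO final. IC50 from at least two separate experiments.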

[2] = Inhibition of binding of wild type mBIMBH3 peptide to human Bcl-2 delta C22 mutant by surface plasmon resonance competition experiment
Outline: (§1)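 Solution competition SPR: recombinant pro-survival protein (10 nM) incubated 2 h with compound (25–0.024 µM) in HEPES 10 mM, 150 mM NaCl, 3.4 mM EDTA, 0.005% Tween 20, pH 7.4. Mixture then injected over CM5 chip bearing immobilized wild-type mBIMBH3 26-mer, with inert mutant mBIMBH3 surface as reference. IC50 is the mean of three independent experiments ± SEM.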

[3] = target: Bcl-2-related protein A1 (Mus musculus) (UniProt Q07440); test: Inhibition of binding of wild type mBIMBH3 peptide to mouse Bcl-2-related protein A1 by surface plasmon resonance competition experiment
Bcl-2-related protein A1 (Mus musculus), sequence (Q07440 whole entry, looked up): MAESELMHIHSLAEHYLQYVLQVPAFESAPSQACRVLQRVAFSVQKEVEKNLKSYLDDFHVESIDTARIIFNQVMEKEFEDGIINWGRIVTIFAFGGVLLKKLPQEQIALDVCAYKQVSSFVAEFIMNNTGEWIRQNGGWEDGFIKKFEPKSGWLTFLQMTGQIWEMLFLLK

[4] = Inhibition of binding of wild type mBIMBH3 peptide to human Bcl-XL delta C24 mutant by surface plasmon resonance competition experiment; outline: as §1
[5] = target: T1, Bcl-2-like protein 1 (Homo sapiens, UniProt Q07817); test: Direct binding affinity to free Bcl-XL (unknown origin) assessed as […] measured for 60 secs by surface plasmon resonance
T1 sequence (Q07817 whole entry): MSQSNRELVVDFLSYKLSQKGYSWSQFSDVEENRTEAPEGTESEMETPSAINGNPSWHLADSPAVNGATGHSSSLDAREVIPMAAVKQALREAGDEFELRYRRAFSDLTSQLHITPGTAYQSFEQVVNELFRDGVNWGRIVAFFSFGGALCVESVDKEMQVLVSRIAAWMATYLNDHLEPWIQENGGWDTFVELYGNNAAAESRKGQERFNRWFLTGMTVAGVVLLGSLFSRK
Outline: (§2)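 Biacore S51 direct binding. GST-BCL-XL captured on an amine-coupled anti-GST antibody surface (about 1200 RU), in phosphate buffer pH 7.4 with 150 mM NaCl, 1 mM EDTA, 0.03% Tween 20 and 5% DMSO. Each cycle, 30 nM wt-BIM 26-mer pre-blocks the groove on the reference spot. Double referencing, 4–6% DMSO solvent correction, 1:1 fit with mass transport; Kd = kd/ka.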

[6] = Inhibition of binding of wild type mBIMBH3 peptide to human/mouse chimeric MCL1 by surface plasmon resonance competition experiment; outline: as §1
[7] = target: T1, Bcl-2-like protein 1; test: Direct binding affinity to Bcl-XL (unknown origin) pre-saturated with 26-mer-wt-Bim assessed as dissociation constant measured for 120 secs by surface plasmon resonance; outline: as §2
[8] = target: Bcl-2-like protein 2 (Homo sapiens, UniProt Q92843, A128E/C29S); test: Inhibition of binding of wild type mBIMBH3 peptide to human Bcl-W delta C29 (C29S/A128E) mutant by surface plasmon resonance competition experiment; outline: as §1
Bcl-2-like protein 2, sequence (Q92843 2-193 C29S/A128E limits assumed): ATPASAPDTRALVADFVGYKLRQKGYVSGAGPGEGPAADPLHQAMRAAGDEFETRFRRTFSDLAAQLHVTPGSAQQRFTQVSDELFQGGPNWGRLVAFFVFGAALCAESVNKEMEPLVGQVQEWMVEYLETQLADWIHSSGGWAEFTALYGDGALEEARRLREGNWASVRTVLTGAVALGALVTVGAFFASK

Row | pIC50 [1] | Structure (SMILES) | also measured
1 | 4.82 | CCCN(C(=O)N[C@@H](CSCC(C)C)C(=O)O)C(=O)c1cccc(C#Cc2ccccc2)c1 | –
2 | 4.14 | CCCN(C(=O)N[C@@H](CSCCCc1ccccc1)C(=O)O)C(=O)c1cccc(C#Cc2ccccc2)c1 | –
3 | 3.84 | CCCN(C(=O)N[C@@H](CSCc1ccccc1-c1ccccc1)C(=O)O)C(=O)c1cccc(C#Cc2ccccc2)c1 | –
4 | 4.68 | CCCN(C(=O)N[C@@H](CSCCc1ccccc1)C(=O)O)C(=O)c1cccc(C#Cc2ccccc2)c1 | –
5 | 4.60 | CCCN(C(=O)N[C@@H](CSc1ccccc1)C(=O)O)C(=O)c1cccc(C#Cc2ccccc2)c1 | –
6 | 4.68 | CCCN(C(=O)N[C@@H](CSCc1ccc(OC)cc1)C(=O)O)C(=O)c1cccc(C#Cc2ccccc2)c1 | –
7 | 4.16 | CCCN(C(=O)N[C@@H](CSCC(C)C)C(=O)O)C(=O)c1cccc(C#Cc2cccc(F)c2)c1 | –
8 | 5.05 | CCCN(C(=O)N[C@@H](CSCC(C)C)C(=O)O)C(=O)c1cccc(C#Cc2ccc(F)cc2)c1 | –
9 | 4.24 | CCCN(C(=O)N[C@@H](CSCC(C)C)C(=O)O)C(=O)c1cccc(C#Cc2ccccc2C)c1 | –
10 | 4.29 | CCCN(C(=O)N[C@@H](CSCC(C)C)C(=O)O)C(=O)c1cccc(C#Cc2cccc(C)c2)c1 | –
11 | 4.30 | CCCN(C(=O)N[C@@H](CSCC(C)C)C(=O)O)C(=O)c1cccc(C#Cc2ccc(C)cc2)c1 | –
12 | < 3.82 | CCCN(C(=O)N[C@@H](CSCC(C)C)C(=O)O)C(=O)c1cccc(C#Cc2ccc(Oc3ccccc3)cc2)c1 | –
13 | < 3.82 | CCCN(C(=O)N[C@@H](CSCC(C)C)C(=O)O)C(=O)c1cccc(C#Cc2ccc(C(C)(C)C)cc2)c1 | –
14 | < 3.82 | CCCN(C(=O)N[C@@H](CSCC(C)C)C(=O)O)C(=O)c1cccc(C#Cc2ccncc2)c1 | –
15 | < 3.82 | CCCN(C(=O)N[C@@H](CSCC(C)C)C(=O)O)C(=O)c1cccc(C#Cc2cccnc2)c1 | –
16 | 4.41 | CCCN(C(=O)N[C@@H](CSCC(C)C)C(=O)O)C(=O)c1cccc(C#Cc2ccccc2F)c1 | –
17 | 4.66 | CCCN(C(=O)N[C@@H](CSCC(C)C)C(=O)O)C(=O)c1cccc(C#Cc2ccc(F)cc2F)c1 | pIC50 [2]: < 4.60; pIC50 [3]: < 4.60; pIC50 [4]: 5.36; pKd [5]: 5.31; pIC50 [6]: < 4.60; pKd [7]: 5.68; pIC50 [8]: < 4.60
18 | 4.89 | CCCN(C(=O)N[C@@H](CSCc1ccc(Br)cc1)C(=O)O)C(=O)c1cccc(C#Cc2ccc(F)cc2F)c1 | pKd [5]: 5.16; pKd [7]: 5.40
19 | 3.97 | CCCN(C(=O)N[C@@H](Cc1c[nH]c2ccccc12)C(=O)O)C(=O)c1cccc(-c2ccccc2)c1 | –
20 | < 3.82 | CCCN(C(=O)NCCSCc1ccccc1)C(=O)c1cccc(-c2ccccc2)c1 | –
21 | < 3.82 | CCCN(C(=O)N[C@@H](CSCc1ccccc1)C(=O)OC)C(=O)c1cccc(-c2ccccc2)c1 | –
22 | < 3.82 | CCCN(C(=O)N[C@@H](CSCc1ccccc1)C(N)=O)C(=O)c1cccc(-c2ccccc2)c1 | –
23 | 3.90 | CCCN(C(=O)N[C@@H](CSCc1ccccc1)C(=O)O)C(=O)c1cccc(-c2ccc(F)cc2)c1 | –
24 | 4.11 | CCCN(C(=O)N[C@@H](CSCc1ccccc1)C(=O)O)C(=O)c1cccc(-c2ccc(C)cc2)c1 | –
25 | 3.99 | CCCN(C(=O)N[C@@H](CSCc1ccccc1)C(=O)O)C(=O)c1cccc(-c2ccccc2Cl)c1 | –
26 | < 3.82 | CCCN(C(=O)N[C@@H](CSCc1ccccc1)C(=O)O)C(=O)c1cccc(-c2ccc(OC)cc2)c1 | –

Row | pIC50 [1] | Structure (SMILES) | also measured
27 | 4.07 | CCCN(C(=O)N[C@@H](CSCc1ccccc1)C(=O)O)C(=O)c1cccc(-c2ccc(Cl)cc2)c1 | –
28 | 4.11 | CCCN(C(=O)N[C@@H](CSCc1ccccc1)C(=O)O)C(=O)c1cccc(-c2ccc(Cl)c(Cl)c2)c1 | –
29 | 4.21 | CCCN(C(=O)N[C@@H](CSCc1ccccc1)C(=O)O)C(=O)c1cccc(-c2cccc3ccccc23)c1 | –
30 | 4.20 | CCCN(C(=O)N[C@@H](CSCc1ccccc1)C(=O)O)C(=O)c1cccc(-c2ccc3ccccc3c2)c1 | –
31 | < 3.82 | CCCN(C(=O)N[C@@H](CSCc1ccccc1)C(=O)O)C(=O)c1cccc(Cc2ccccc2)c1 | –
32 | 4.46 | CCCN(C(=O)N[C@@H](CSCc1ccccc1)C(=O)O)C(=O)c1cccc(C#Cc2ccccc2)c1 | –
33 | 3.85 | CCCN(C(=O)N[C@@H](CSCc1ccccc1)C(=O)O)C(=O)c1cccc(/C=C/c2ccccc2)c1 | –
34 | 4.26 | CCCN(C(=O)N[C@@H](CSCc1ccccc1)C(=O)O)C(=O)c1cccc(CCc2ccccc2)c1 | –
35 | 4.68 | CCCSC[C@H](NC(=O)N(CCC)C(=O)c1cccc(C#Cc2ccccc2)c1)C(=O)O | –
36 | 4.48 | CCCN(C(=O)N[C@@H](CSC(C)C)C(=O)O)C(=O)c1cccc(C#Cc2ccccc2)c1 | –
37 | 4.38 | CCCN(C(=O)N[C@@H](CSCC1CCCCC1)C(=O)O)C(=O)c1cccc(C#Cc2ccccc2)c1 | –
38 | 3.89 | CCN(C(=O)N[C@@H](CSCc1ccccc1)C(=O)O)C(=O)c1cccc(-c2ccccc2)c1 | –
39 | 3.96 | CCCN(C(=O)N[C@@H](CSCc1ccccc1)C(=O)O)C(=O)c1cccc(-c2ccccc2)c1 | –
40 | 3.86 | CCCCN(C(=O)N[C@@H](CSCc1ccccc1)C(=O)O)C(=O)c1cccc(-c2ccccc2)c1 | –
41 | < 3.82 | CCC(C)N(C(=O)N[C@@H](CSCc1ccccc1)C(=O)O)C(=O)c1cccc(-c2ccccc2)c1 (some centres undefined) | –
42 | < 3.82 | CC(C)N(C(=O)N[C@@H](CSCc1ccccc1)C(=O)O)C(=O)c1cccc(-c2ccccc2)c1 | –
43 | < 3.82 | O=C(O)[C@H](CSCc1ccccc1)NC(=O)N(Cc1ccccc1)C(=O)c1cccc(-c2ccccc2)c1 | –
44 | < 3.82 | Cc1ccc(CN(C(=O)N[C@@H](CSCc2ccccc2)C(=O)O)C(=O)c2cccc(-c3ccccc3)c2)cc1 | –
45 | < 3.82 | CCCN(C(=O)NC)C(=O)c1cccc(-c2ccccc2)c1 | –
46 | < 3.82 | CCCN(C(=O)N[C@@H](CC(C)C)C(=O)O)C(=O)c1cccc(-c2ccccc2)c1 | –
47 | < 3.82 | CCCN(C(=O)N[C@@H](Cc1ccccc1)C(=O)O)C(=O)c1cccc(-c2ccccc2)c1 | –
48 | < 3.82 | CCCN(C(=O)N[C@@H](Cc1ccc(O)cc1)C(=O)O)C(=O)c1cccc(-c2ccccc2)c1 | –
49 | < 3.82 | CCCN(C(=O)N[C@@H](CCc1ccccc1)C(=O)O)C(=O)c1cccc(-c2ccccc2)c1 | –
50 | < 3.82 | CCCN(C(=O)N[C@@H](Cc1ccc2ccccc2c1)C(=O)O)C(=O)c1cccc(-c2ccccc2)c1 | –
51 | – | O=C(NS(=O)(=O)c1ccc(NCCSc2ccccc2)c([N+](=O)[O-])c1)c1ccc(-c2ccc(F)cc2)cc1 | pIC50 [2]: 4.83; pIC50 [3]: 4.85; pIC50 [4]: 6.71; pIC50 [6]: 4.66; pIC50 [8]: < 4.60
